Reference: EPA's CvTdb concentration-time database
“And” between values parts separate entries of the source, which are not always exact repeats. Equal values may be shown once.

Assays:
mouse = experiment: concentration in blood after dosing; negative times count back from the end of exposure; settings: dosed: tert-amyl methyl ether, inhalation, duration: 6 hr, CD-1 (Charles River)
Method in brief: (§1)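 A PubMed search, classifier screening and manual review identified published in vivo toxicokinetic studies, which together with two structured collections supplied concentration-versus-time and amount-versus-time points. Points were mostly digitised from plot screenshots with WebPlotDigitizer, otherwise copied from tables. Dose, route, subject details and medium were hand-curated from each paper, and sampling and analytical methods are those of the sources, often unreported.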

human = experiment: amount in urine after dosing (umol)
Method in brief: as §1

CCC(C)(C)OC [tertiary amyl methyl ether]
mouse
Settings | concentration in blood [ng/mL]
0.102 h, 100 ppm, male | 239
0.1024 h, 100 ppm, male | 295
0.1031 h, 100 ppm, male | 389
0.1368 h, 500 ppm, male | 3510
0.1371 h, 500 ppm, male | 4130
0.1374 h, 500 ppm, male | 4840
0.1381 h, 500 ppm, male | 6060
0.1502 h, 100 ppm, male | 655
0.1928 h, 2500 ppm, male | 29900
0.1936 h, 2500 ppm, male | 24400
0.3202 h, 500 ppm, male | 2390
0.3841 h, 2500 ppm, male | 24800
0.385 h, 2500 ppm, male | 19700
0.3858 h, 2500 ppm, male | 14700
0.4399 h, 100 ppm, male | 209
0.444 h, 2500 ppm, female | 22700
0.4444 h, 2500 ppm, female | 20100
0.4448 h, 2500 ppm, female | 17200
0.4618 h, 100 ppm, male | 127
0.4629 h, 100 ppm, male | 273
0.8712 h, 500 ppm, male | 37.4
0.8718 h, 500 ppm, male | 1260
0.9575 h, 2500 ppm, male | 15100
0.9591 h, 2500 ppm, male | 4950
0.9832 h, 2500 ppm, female | 10000
1.014 h, 2500 ppm, female | 15500
1.656 h, 100 ppm, male | 2.6
2.039 h, 2500 ppm, male | 5350
2.04 h, 2500 ppm, male | 286
9.736 h, 500 ppm, male | 67.1
9.816 h, 100 ppm, male | 1.38
9.95 h, 2500 ppm, male | 153
17.75 h, 100 ppm, male | 3.94
17.86 h, 2500 ppm, male | 441
57.5 min, 2500 ppm, male | 10000
224 s, 2500 ppm, female | 37500
226 s, 2500 ppm, female | 34900
229 s, 2500 ppm, female | 29400

mouse, during exposure
Settings | concentration in blood
-171 s, 100 ppm, male | 1330 ng/mL
-165 s, 100 ppm, male | 1570 ng/mL
-160 s, 100 ppm, male | 1750 ng/mL
-6 h, 100 ppm, male | 1190 ng/mL
-6 h, 2500 ppm, male | 19400 ng/mL
-5.956 h, 100 ppm, male | 1080 ng/mL
-5.842 h, 100 ppm, male | 1220 ng/mL
-5.755 h, 100 ppm, male | 806 ng/mL
-5.69 h, 500 ppm, male | 7230 ng/mL
-5.688 h, 500 ppm, male | 9580 ng/mL
-5.663 h, 100 ppm, male | 1040 ng/mL
-5.662 h, 100 ppm, male | 1100 ng/mL
-5.642 h, 100 ppm, male | 814 ng/mL
-5.627 h, 2500 ppm, female | 37500 ng/mL
-5.168 h, 500 ppm, male | 7230 ng/mL
-5.167 h, 500 ppm, male | 8960 ng/mL
-5.138 h, 500 ppm, male | 5900 ng/mL
-5.124 h, 100 ppm, male | 780 ng/mL
-5.123 h, 100 ppm, male | 866 ng/mL
-5.122 h, 100 ppm, male | 1090 ng/mL
-5.094 h, 2500 ppm, female | 64100 ng/mL
-5.092 h, 2500 ppm, female | 54400 ng/mL
-5.089 h, 2500 ppm, female | 32500 ng/mL
-5.084 h, 2500 ppm, male | 49400 ng/mL
-5.083 h, 2500 ppm, male | 44300 ng/mL
-5.081 h, 2500 ppm, male | 34600 ng/mL
-5.077 h, 2500 ppm, male | 9690 ng/mL
-5.053 h, 2500 ppm, male | 59500 ng/mL
-4.247 h, 500 ppm, male | 9570 ng/mL
-4.246 h, 500 ppm, male | 11400 ng/mL
-4.245 h, 500 ppm, male | 12000 ng/mL
-4.086 h, 100 ppm, male | 926 ng/mL
-4.061 h, 100 ppm, male | 1220 ng/mL
-4.06 h, 100 ppm, male | 1360 ng/mL
-4.007 h, 2500 ppm, male | 71700 ng/mL
-4.005 h, 2500 ppm, male | 61100 ng/mL
-3.988 h, 2500 ppm, female | 67100 ng/mL
-3.987 h, 2500 ppm, female | 61600 ng/mL
-3.974 h, 2500 ppm, male | 66600 ng/mL
-3.972 h, 2500 ppm, male | 49300 ng/mL
-2.21 h, 500 ppm, male | 33800 ng/mL
-2.166 h, 2500 ppm, male | 78800 ng/mL
-2.165 h, 2500 ppm, male | 72500 ng/mL
-2.164 h, 2500 ppm, male | 66200 ng/mL
-2.159 h, 2500 ppm, female | 96100 ng/mL
-2.144 h, 100 ppm, male | 1310 ng/mL and 1340 ng/mL
-2.142 h, 100 ppm, male | 1570 ng/mL
-2.129 h, 500 ppm, male | 11900 ng/mL
-2.128 h, 500 ppm, male | 13700 ng/mL
-2.127 h, 500 ppm, male | 15500 ng/mL
-2.125 h, 2500 ppm, female | 81400 ng/mL
-2.122 h, 100 ppm, male | 1220 ng/mL
-0.1963 h, 500 ppm, male | 12000 ng/mL
-0.1937 h, 500 ppm, male | 17200 ng/mL
-0.1933 h, 500 ppm, male | 17800 ng/mL
-0.1652 h, 2500 ppm, male | 83400 ng/mL
-0.1636 h, 2500 ppm, male | 73700 ng/mL
-0.1617 h, 2500 ppm, male | 61500 ng/mL
-0.1057 h, 2500 ppm, female | 101000 ng/mL
-0.1034 h, 2500 ppm, female | 86400 ng/mL
-0.1026 h, 2500 ppm, female | 81300 ng/mL

CC(C)(O)C(=O)O [2-hydroxyisobutyrate]
human, dosed: methyl tert-butyl ether, oral
Settings | amount in urine
0 h, 5 mg | 0.0411
6.05 h, 15 mg | 3.18
6.268 h, 5 mg | 1.19
12.12 h, 5 mg | 2.99
12.19 h, 15 mg | 8.45
18.04 h, 15 mg | 10.7
18.39 h, 5 mg | 3.79
24.12 h, 15 mg | 9.14
24.44 h, 5 mg | 3.07
29.96 h, 15 mg | 11.8
30.29 h, 5 mg | 3.64
36.26 h, 15 mg | 9.95
36.46 h, 5 mg | 2.37
42.05 h, 15 mg | 4.96
42.31 h, 5 mg | 1.27
48.24 h, 15 mg | 2.63
48.47 h, 5 mg | 0.849
54.1 h, 15 mg | 3.08
54.53 h, 5 mg | 0.89
59.87 h, 15 mg | 1.63
60.27 h, 5 mg | 0.438
66.05 h, 15 mg | 0.953
66.44 h, 5 mg | 0.123
71.92 h, 15 mg | 0.593
72.6 h, 5 mg | 0.0411
77.99 h, 15 mg | 0.596
83.85 h, 15 mg | 0.357
90.03 h, 15 mg | 0.279
95.89 h, 15 mg | 0.322

human, inhalation, duration: 4 hr
Settings | amount in urine
0 h, dosed: methyl tert-butyl ether, 4.5 ppm | 10.8
0.116 h, dosed: methyl tert-butyl ether, 38.7 ppm | 17.8
0.1579 h, dosed: ethyl tert-butyl ether, 40.6 ppm | 13.3
0.2123 h, dosed: ethyl tert-butyl ether, 4.5 ppm | 11.1
6 h, dosed: ethyl tert-butyl ether, 40.6 ppm | 41
6.115 h, dosed: ethyl tert-butyl ether, 4.5 ppm | 19.1
6.219 h, dosed: methyl tert-butyl ether, 38.7 ppm | 71.9
6.261 h, dosed: methyl tert-butyl ether, 4.5 ppm | 20.2
12 h, dosed: ethyl tert-butyl ether, 40.6 ppm | 65.3
12 h, dosed: methyl tert-butyl ether, 4.5 ppm | 26.8
12.13 h, dosed: methyl tert-butyl ether, 38.7 ppm | 147
12.31 h, dosed: ethyl tert-butyl ether, 4.5 ppm | 23.3
18 h, dosed: ethyl tert-butyl ether, 40.6 ppm | 61.2
18.26 h, dosed: methyl tert-butyl ether, 4.5 ppm | 21.8
18.32 h, dosed: ethyl tert-butyl ether, 4.5 ppm | 21.5
18.4 h, dosed: methyl tert-butyl ether, 38.7 ppm | 149
24 h, dosed: ethyl tert-butyl ether, 40.6 ppm | 50.2
24 h, dosed: methyl tert-butyl ether, 4.5 ppm | 24.3
24.14 h, dosed: methyl tert-butyl ether, 38.7 ppm | 134
24.23 h, dosed: ethyl tert-butyl ether, 4.5 ppm | 20.8
30 h, dosed: ethyl tert-butyl ether, 40.6 ppm | 70.5
30.26 h, dosed: methyl tert-butyl ether, 4.5 ppm | 27.8
30.41 h, dosed: ethyl tert-butyl ether, 4.5 ppm | 22.2
30.42 h, dosed: methyl tert-butyl ether, 38.7 ppm | 132
36.1 h, dosed: methyl tert-butyl ether, 4.5 ppm | 18.2
36.14 h, dosed: methyl tert-butyl ether, 38.7 ppm | 85.6
36.21 h, dosed: ethyl tert-butyl ether, 40.6 ppm | 51
36.28 h, dosed: ethyl tert-butyl ether, 4.5 ppm | 14.6
42.16 h, dosed: ethyl tert-butyl ether, 40.6 ppm | 41.8
42.16 h, dosed: methyl tert-butyl ether, 4.5 ppm | 14.4
42.29 h, dosed: methyl tert-butyl ether, 38.7 ppm | 63
42.3 h, dosed: ethyl tert-butyl ether, 4.5 ppm | 13.6
48.13 h, dosed: methyl tert-butyl ether, 38.7 ppm | 41.8
48.16 h, dosed: ethyl tert-butyl ether, 40.6 ppm | 34.3
48.47 h, dosed: ethyl tert-butyl ether, 4.5 ppm | 14.4
54.21 h, dosed: ethyl tert-butyl ether, 40.6 ppm | 30.1
54.31 h, dosed: methyl tert-butyl ether, 38.7 ppm | 48.6
60.15 h, dosed: methyl tert-butyl ether, 38.7 ppm | 33.6
60.16 h, dosed: ethyl tert-butyl ether, 40.6 ppm | 37.6
66.16 h, dosed: ethyl tert-butyl ether, 40.6 ppm | 20.9
66.32 h, dosed: methyl tert-butyl ether, 38.7 ppm | 24
72.06 h, dosed: methyl tert-butyl ether, 38.7 ppm | 17.8
72.16 h, dosed: ethyl tert-butyl ether, 40.6 ppm | 17.5
